Source: the RNAGym collection of RNA variant scans (doi:10.1126/science.aae0568)
This sample holds only a part of the variants without activity.

B1: tRNA (parent)
chain: GUUCCGUUGGCGUAAUGGUAACGCGUCUCCCUCCUAAGGAGAAGACUGCGGGUUCGAGUCCCGUACGGAACG

Variants of: B1
Experiment: yeast fitness relative to wild type (ratio to wild type); higher = fitter; tRNA-Arg(CCU), competitive growth, 37 C, YPD
How it was run: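 Changes in genotype frequencies gave Darwinian fitness relative to wild type. Frequencies were read by 100-nucleotide paired-end sequencing of gene amplicons before and after pooled Saccharomyces cerevisiae strains, carrying tRNA-Arg(CCU) gene variants at the native locus, were competed in YPD at 37°C for 24 hours in six replicates. A genotype was kept only with ≥ 100 starting reads, and estimates < 0.5 were set to 0.5.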

Point of comparison: C11A A36G C49G A70G, yeast fitness 0.584. Against it:
- G10C G41A C62U — lower, ≤ 0.5
- G10C G44U — higher, 0.587
- G10C G50A — higher, 0.76
- G10C G51C A65C C66U — lower, ≤ 0.5
- G10C G51C A65U — lower, ≤ 0.5
- G10C G52A — higher, 0.666
- G10C G58A C66G — lower, ≤ 0.5
- G10C G58C G67A — lower, ≤ 0.5
- G10C U13A A14G A20G C22A C24G G52C — lower, ≤ 0.5
- G10C U13A C31A — higher, 0.594
- G10C U13A C31A C62U — lower, ≤ 0.5
- G10C U16C C22A C33A — lower, ≤ 0.5
- G10C U16G A43C G51C — lower, ≤ 0.5
- G10C U16G C31A U32G C66A — lower, ≤ 0.5
- G10C U19A A37C G50U — lower, 0.526
- G10C U19A C31G A42G — higher, 0.627
- G10C U19A C66U — lower, ≤ 0.5
- G10C U26A A70U — higher, 0.622
- G10C U26A C27U A42G A70G — lower, ≤ 0.5
- G10C U26A U59C C66U — lower, ≤ 0.5
- G10C U26C A45G A65C — higher, 0.635
- G10C U32C A42C A65C C66G — higher, 0.614
- G10C U32C C33A — lower, ≤ 0.5
- G10C U35G A43C U47C C55U A69C — lower, 0.574
- G10C U47A G48A — lower, 0.568
- G10C U47G C55U A70G — lower, ≤ 0.5
- G10C U54C G56A — lower, ≤ 0.5
- G10U A42U — higher, 0.775
- G10U C31U — higher, 0.78
- G10U G48A A70U — higher, 0.649
- G10U U13A — higher, 0.675
- G10U U26C G39A A65C — lower, ≤ 0.5
- C11A A14G A15G C22A G23A C33A G38C A70U — lower, ≤ 0.5
- C11A A14G C24U G41C A42G C55G — lower, ≤ 0.5
- C11A A14U C27U — lower, ≤ 0.5
- C11A A15C C24A C27A G41C — lower, 0.583
- C11A A15C C24G U59A — lower, ≤ 0.5
- C11A A15C U26A C29U C33A G38C C55A C60U — lower, ≤ 0.5
- C11A A15G C22G C61U — lower, ≤ 0.5
- C11A A15G C49U — lower, 0.55
- C11A A15U A20C — lower, ≤ 0.5
- C11A A15U A21U A36C A37U — lower, 0.56
- C11A A20G C22G C49G G68C A69C — lower, ≤ 0.5
- C11A A20G C46U G50C C60A — lower, ≤ 0.5
- C11A A20U C22U — lower, 0.552
- C11A A21C C30U C66U — lower, 0.539
- C11A A21C C31A C55U G68C — lower, ≤ 0.5
- C11A A21C C55U C62U G67C — lower, 0.529
- C11A A21G C33G A36U G44A U59C — lower, ≤ 0.5
- C11A A21U C34A — lower, ≤ 0.5
- C11A A21U C66U — lower, ≤ 0.5
- C11A A36C A42G U47C G67A — lower, ≤ 0.5
- C11A A36G A43C G48A — lower, 0.558
- C11A A36G A43U — lower, ≤ 0.5
- C11A A37C C49G C55G — lower, ≤ 0.5
- C11A A37U C62A C66U — lower, ≤ 0.5
- C11A A40C — higher, 0.708
- C11A A42C — higher, 0.606
- C11A A42C C62A — lower, ≤ 0.5
- C11A A42C G51A A69C — lower, ≤ 0.5
- C11A A43G A69U — lower, 0.582
- C11A A43G C46G A65U — lower, ≤ 0.5
- C11A A43G G50C G56C A65G — lower, ≤ 0.5
- C11A A45G — higher, 0.603
- C11A A57G — higher, 0.655
- C11A A69U — higher, 0.734
- C11A A70U — lower, 0.581
- C11A C22G — higher, 0.623
- C11A C22G C29G C62U — lower, 0.57
- C11A C22G G67A G68C — lower, ≤ 0.5
- C11A C22U U35C — lower, ≤ 0.5
- C11A C24G C49U — higher, 0.588
- C11A C24G U47G G68C — lower, ≤ 0.5
- C11A C24U C60A — lower, ≤ 0.5
- C11A C27A A70G — lower, ≤ 0.5
- C11A C27A C55U — lower, ≤ 0.5
- C11A C27G C30G G44C — lower, 0.538
- C11A C27G C33U G56A C61G — lower, ≤ 0.5
- C11A C27G C61G — lower, 0.52
- C11A C27G C61G G68A — lower, ≤ 0.5
- C11A C27G C62U G68A — lower, ≤ 0.5
- C11A C27G U35A A43U U54C A65G — higher, 0.659
- C11A C27U C30A A43C C60U — lower, ≤ 0.5
- C11A C27U C31U C34G A40G — lower, ≤ 0.5
- C11A C27U C31U C34G A40G G63C — lower, ≤ 0.5
- C11A C27U C33U U35C — higher, 0.634
- C11A C27U C33U U35C A57U — lower, ≤ 0.5
- C11A C27U G44C — lower, 0.572
- C11A C29U A43C A65U — lower, ≤ 0.5
- C11A C29U A57C — higher, 0.732
- C11A C29U C34G A36G — higher, 0.607
- C11A C29U C46U G67C A69U — lower, ≤ 0.5
- C11A C30G C31U U32C G52A U59C — lower, ≤ 0.5
- C11A C30U A42C — lower, ≤ 0.5
- C11A C30U A45C — lower, ≤ 0.5
- C11A C30U C33G U64C — lower, ≤ 0.5
- C11A C30U C49A A69U — lower, ≤ 0.5
- C11A C31A G38U G44C A65G — lower, ≤ 0.5
- C11A C31A U32C G44C A65G — lower, ≤ 0.5
- C11A C31G — higher, 0.592
- C11A C31G A42U C62U U64A — lower, ≤ 0.5
- C11A C31G A42U G67A — lower, ≤ 0.5
- C11A C31G C62G — lower, 0.506
- C11A C33A A40G A43G — lower, ≤ 0.5
- C11A C33U A43U — lower, 0.532
- C11A C33U C49U C60G — lower, ≤ 0.5
- C11A C34A U47A C61G — lower, ≤ 0.5
- C11A C34G G50A — higher, 0.681
- C11A C34G U35G G39A — lower, ≤ 0.5
- C11A C46G A65G — lower, ≤ 0.5
- C11A C46U A70G — lower, 0.56
- C11A C46U G48A C55U U59A — lower, ≤ 0.5
- C11A C46U U64C — lower, ≤ 0.5
- C11A C49U C61U — lower, ≤ 0.5
- C11A C55G — lower, 0.535
- C11A C61G — lower, ≤ 0.5
- C11A C62A — lower, ≤ 0.5
- C11A C62G G63A — lower, ≤ 0.5
- C11A C62U — higher, 0.616
- C11A G12A G25A — higher, 0.604
- C11A G17A — lower, 0.579
- C11A G17C A36G G41C A45G C49U — lower, ≤ 0.5
- C11A G17C A36G G41C U53C C61A G68A — lower, ≤ 0.5
- C11A G17C U47A G68C — lower, ≤ 0.5
- C11A G18A — lower, 0.58
- C11A G18A G58A U64C — lower, ≤ 0.5
- C11A G18C A45C A57C G68C — lower, ≤ 0.5
- C11A G23A G63C — lower, 0.551
- C11A G23C A42C A43C — lower, ≤ 0.5
- C11A G25C C29U — lower, ≤ 0.5
- C11A G38U C66A — lower, ≤ 0.5
- C11A G39C C62U — lower, ≤ 0.5
- C11A G44C G56A C66U — lower, 0.552
- C11A G48A U54A — the same, 0.584
- C11A G50A — higher, 0.651
- C11A G51A C66G — lower, ≤ 0.5
- C11A G52C C66U A69C — lower, ≤ 0.5
- C11A G52C G67A — lower, ≤ 0.5
- C11A G68U — lower, 0.54
- C11A U13A C31G A65C — lower, ≤ 0.5
- C11A U13A C31G C55U — lower, ≤ 0.5
- C11A U16A C29G A42C G51A — lower, ≤ 0.5
- C11A U16C G18C A20G A45C A57C G68C — lower, ≤ 0.5
- C11A U16C G18C U35C A45C A57C G68C — lower, 0.515
- C11A U19A A42U A45C C55U A69C — lower, 0.538
- C11A U19A C29A U32A U54C C55G C60G A70U — lower, ≤ 0.5
- C11A U19G A36G C49A G68C — lower, ≤ 0.5
- C11A U19G A36G C66U — lower, ≤ 0.5
- C11A U19G A36G U54C U64C G67A — lower, ≤ 0.5
- C11A U26C C29G C31U — higher, 0.655
- C11A U26C C29G C31U G48A — lower, ≤ 0.5
- C11A U28G C33A A42C — lower, ≤ 0.5
- C11A U32C C49U — higher, 0.606
- C11A U35A C61U C62U C66A — lower, ≤ 0.5
- C11A U47A A70C — lower, ≤ 0.5
- C11A U53A — higher, 0.59
- C11A U53A C62G — lower, ≤ 0.5
- C11A U53A G67A — lower, ≤ 0.5
- C11A U53C — lower, 0.556
- C11A U59A G67C A69C — lower, ≤ 0.5
- C11G A14G A15U G23C U53A C62U — lower, ≤ 0.5
- C11G A14G C24G G67C — lower, ≤ 0.5
- C11G A14G G17A A37G G48C C62U C66G A70G — lower, ≤ 0.5
- C11G A14U A43U G48A — lower, ≤ 0.5
- C11G A14U C22A C29G C34A — lower, ≤ 0.5
- C11G A14U U19A G25A C34U C60U G68A — lower, 0.517
